In ChEMBL document CHEMBL1129458, “Indole inhibitors of human nonpancreatic secretory phospholipase A2. 3. Indole-3-glyoxamides” (J Med Chem, 1996):

Key:
[1] = Mole fraction of the IC50 concentration of compound divided by the total lipid concentration (1230 uM) in a chromogenic assay; format: functional
Cavia porcellus [2] = species: Cavia porcellus; assay: Inhibition of Phospholipase A2 induced contraction of GP lung tissue; format: functional
Procedure, shortened: (§1)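 Guinea pig lung pleural strips were contracted with either hnps-PLA2 or arachidonic acid, the latter serving as the control challenge for selectivity. Antagonism is given as KB.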

[3] = target: T1, Phospholipase A2, major isoenzyme (Sus scrofa, UniProt P00592); assay: Compound was tested for inhibition of porcine secretory pancreatic PLA2
T1 sequence (P00592 whole entry): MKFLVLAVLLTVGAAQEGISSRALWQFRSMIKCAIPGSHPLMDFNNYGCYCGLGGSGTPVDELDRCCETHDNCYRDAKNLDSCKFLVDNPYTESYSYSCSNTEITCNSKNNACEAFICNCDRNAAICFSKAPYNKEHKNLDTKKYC

Cavia porcellus [4] = species: Cavia porcellus; assay: Inhibition Arachidonic acid(AA) induced contraction of GP lung tissue; format: functional; procedure, shortened: as §1
Phospholipase A2 [5] = target: T2, Phospholipase A2 (Homo sapiens, UniProt P04054); assay: Compound was tested for inhibition of human secretory pancreatic Phospholipase A2
T2 sequence (P04054 whole entry): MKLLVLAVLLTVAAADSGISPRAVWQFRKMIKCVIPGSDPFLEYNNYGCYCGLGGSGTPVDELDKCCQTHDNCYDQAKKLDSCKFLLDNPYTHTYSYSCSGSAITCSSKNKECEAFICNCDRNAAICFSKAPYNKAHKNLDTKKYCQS

[6] = Mole fraction is the IC50 concentration divided by the total lipid concentration (4000 uM) in DOC/PC assay; format: functional
Procedure, shortened: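 The value is a mole fraction: the DOC/PC assay IC50 (3 nM hnps-PLA2; 3 mM DOC/1 mM [14C]PC micelles; 1 h at 40 °C; released [14C]oleic acid counted) divided by the total lipid concentration of 4000 µM.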

[7] = target: T3, Phospholipase A2, membrane associated (Homo sapiens, UniProt P14555); assay: Inhibition of human nonpancreatic secretory Phospholipase A2 through chromogenic assay
T3 sequence (P14555 whole entry): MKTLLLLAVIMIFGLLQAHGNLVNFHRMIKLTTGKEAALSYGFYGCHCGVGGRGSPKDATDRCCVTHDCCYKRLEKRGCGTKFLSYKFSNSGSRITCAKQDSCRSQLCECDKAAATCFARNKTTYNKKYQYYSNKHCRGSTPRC

[8] = target: T3, Phospholipase A2, membrane associated; assay: Inhibition of human nonpancreatic secretory Phospholipase A2 through DOC/PC assay
Procedure, shortened: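 hnps-PLA2 (10 ng per tube; 3 nM) was preincubated with test compound in DMSO in pH 8 Tris buffer with 0.2 M NaCl, 2 mM CaCl2 and fatty-acid-free BSA. The substrate was sonicated mixed micelles (final 3 mM deoxycholate/1 mM PC) with [14C]-palmitoyl-oleoyl-PC. Reactions ran 1 h at 40 °C and were stopped with Dole reagent. Released [14C]oleic acid was extracted with heptane/silica and counted. IC50 was calculated against diluent controls.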

Phospholipase A2 [9] = target: T2, Phospholipase A2; assay: Compound was evaluated to inhibit human secretory pancreatic Phospholipase A2
Phospholipase A2 [10] = target: T2, Phospholipase A2; assay: Compound was tested for inhibition of human secreted pancreatic PLA2
[11] = target: T1, Phospholipase A2, major isoenzyme; assay: Compound was tested for inhibition of porcine secreted pancreatic PLA2
Phospholipase A2 [12] = target: T2, Phospholipase A2; assay: Compound was tested for inhibition of human secretory pancreatic PLA2

Row | SMILES | Mole fraction [1] | KB (Cavia porcellus [2]) [µM] | IC50 [3] [nM] | ED50 (Cavia porcellus [4]) [nM] | IC50 (Phospholipase A2 [5]) [nM] | Mole fraction [6] | IC50 [7] [nM] | IC50 [8] [nM] | IC50 (Phospholipase A2 [9]) [nM] | IC50 (Phospholipase A2 [10]) [nM] | IC50 [11] [nM] | IC50 (Phospholipase A2 [12]) [nM]
1 | CCc1c(C(=O)C(N)=O)c2c(OCC(=O)O)cccc2n1Cc1ccccc1 [VARESPLADIB] | 7.3e-06 | 0.083 | 48 | >30000 | 228 | 1.8e-06 | – | – | – | – | – | –
2 | CCc1c(C(=O)C(N)=O)c2c(OCC(=O)O)cccc2n1C(=O)c1ccccc1 | 6.6e-05 | 0.34 | – | – | – | 9.8e-06 | 81 | 39 | – | – | – | –
3 | CCc1c(C(=O)C(N)=O)c2c(OCC(=O)O)cccc2n1Cc1ccccc1-c1ccccc1 | 5e-06 | 0.057 | – | 30000 | – | 1.5e-06 | 6 | 6 | – | – | – | –
4 | Cc1c(C(=O)C(N)=O)c2c(OCC(=O)O)cccc2n1Cc1cccc2ccccc12 | 7.3e-06 | 0.128 | – | >30000 | 1200 | 4.3e-06 | 9 | 17 | – | – | – | –
5 | Cc1ccccc1Cn1c(C)c(C(=O)C(N)=O)c2c(OCC(=O)O)cccc21 | 1.3e-05 | 0.154 | – | >30000 | – | 1.1e-05 | 15 | 45 | – | – | – | –
6 | NC(=O)C(=O)c1c(C2CC2)n(Cc2ccccc2-c2ccccc2)c2cccc(OCC(=O)O)c12 | 5e-06 | 0.075 | – | >10000 | – | 5.8e-06 | 6 | 23 | – | – | – | –
7 | NC(=O)C(=O)c1c(C2CC2)n(Cc2ccccc2)c2cccc(OCC(=O)O)c12 | 2.3e-05 | – | – | – | – | 1e-05 | 28 | 41 | – | – | – | –
8 | Cc1c(C(=O)C(N)=O)c2c(O[C@@H](C)C(=O)O)cccc2n1Cc1ccccc1 | 0.00015 | – | – | – | – | 3.4e-05 | 188 | 136 | – | – | – | –
9 | CCc1c(C(=O)C(N)=O)c2c(OCC(N)=O)cccc2n1Cc1ccccc1 | 0.0001 | – | – | – | – | – | 124 | – | – | – | – | –
10 | Cc1c(C(=O)C(N)=O)c2c(CCC(=O)O)cccc2n1Cc1ccccc1 | 0.00012 | 0.614 | – | – | – | – | 145 | – | > 100000 | – | – | –
11 | Cc1c(C(=O)C(N)=O)c2c(OCC(=O)O)cccc2n1Cc1ccc(F)cc1 | 2.5e-05 | 0.11 | – | >30000 | – | 1.9e-05 | 30 | 74 | – | – | – | –
12 | NC(=O)C(=O)c1cn(Cc2ccccc2)c2ccc(OCCCC(=O)O)cc12 | 0.048 | – | – | – | – | – | – | – | – | – | – | –
13 | CCc1c(C(=O)C(N)=O)c2c(CC(=O)O)cc(C)cc2n1Cc1ccccc1 | 6.5e-06 | 0.124 | – | 3160 | – | 2e-06 | 8 | 8 | – | – | – | –
14 | CCc1[nH]c2cccc(OCC(=O)O)c2c1C(=O)C(N)=O | 0.0013 | 3.41 | – | – | – | – | 1600 | – | – | – | – | –
15 | CCCCCCCCn1c(C)c(C(=O)C(N)=O)c2c(OCC(=O)O)cccc21 | 6.5e-06 | 0.061 | – | >30000 | – | 4.5e-06 | 8 | 18 | – | 780 | – | –
16 | COc1cccc2c1c(C(=O)C(N)=O)c(C)n2Cc1ccccc1 | 0.00012 | – | – | – | – | – | 551 | – | – | – | – | –
17 | CCc1c(C(=O)C(N)=O)c2c(OC(CCc3ccccc3)C(=O)O)cccc2n1Cc1ccccc1 (stereo not given) | 3.8e-05 | 0.293 | – | >30000 | – | 6.5e-06 | 46 | 26 | – | – | – | –
18 | NC(=O)C(=O)c1cn(Cc2ccccc2)c2cccc(OCC(=O)O)c12 | 8e-05 | – | – | – | – | – | 96 | – | – | – | – | –
19 | CCc1c(C(=O)C(N)=O)c2c(N(CC(=O)O)C(C)=O)cccc2n1Cc1ccccc1 | – | – | – | – | – | – | > 100000 | – | – | – | – | –
20 | COc1cccc2c1c(CC(N)=O)c(C)n2Cc1ccccc1 | 0.00012 | – | – | – | – | – | 1180 | – | – | – | – | –
21 | CCc1c(C(=O)C(N)=O)c2c(OCC(=O)O)cccc2n1Cc1cccc(Cl)c1 | 5.8e-06 | 0.11 | – | 5000 | – | 6.3e-06 | 7 | 25 | – | – | 3 | 390
22 | Cc1c(C(=O)C(N)=O)c2c(OCC(=O)O)cccc2n1Cc1ccccc1Cl | 7.3e-06 | 0.1 | – | >30000 | – | 6.3e-06 | 9 | 25 | – | – | – | –
